ChEMBL document CHEMBL6096655, “Discovery of a novel, selective CK2 inhibitor class with an unusual basic scaffold” (Eur J Med Chem, 2025)

Assays:
[1] = Upregulation of PARP cleavage in human U-937 cells by measuring signal 1 at 5 uM measured after 48 hrs by immunoblot analysis; format: functional
Method in brief: (§1)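 U937 cells exposed to compound or DMSO for 48 h, then lysed in Laemmli buffer. Lysates were run on 8–16% gradient SDS-PAGE, semi-dry blotted to PVDF and probed for PARP. Detection used IR-fluorescent secondary antibodies. The cleaved/uncleaved PARP signal ratio was obtained by densitometry. Results are representative of two independent experiments.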

[2] = biological target: Homeodomain-interacting protein kinase 3 (Homo sapiens) (UniProt Q9H422); test: Inhibition of human recombinant HIPK3 at 2 uM by Eurofins kinase assay relative to control
[3] = biological target: Casein kinase I isoform gamma-1 (Homo sapiens) (UniProt Q9HCP0); test: Inhibition of human recombinant GST tagged CSNK1G1 expressed in insect cells at 2 uM by Eurofins kinase assay relative to control
Chain of Casein kinase I isoform gamma-1 (Homo sapiens) (Q9HCP0 whole entry, looked up, canonical isoform): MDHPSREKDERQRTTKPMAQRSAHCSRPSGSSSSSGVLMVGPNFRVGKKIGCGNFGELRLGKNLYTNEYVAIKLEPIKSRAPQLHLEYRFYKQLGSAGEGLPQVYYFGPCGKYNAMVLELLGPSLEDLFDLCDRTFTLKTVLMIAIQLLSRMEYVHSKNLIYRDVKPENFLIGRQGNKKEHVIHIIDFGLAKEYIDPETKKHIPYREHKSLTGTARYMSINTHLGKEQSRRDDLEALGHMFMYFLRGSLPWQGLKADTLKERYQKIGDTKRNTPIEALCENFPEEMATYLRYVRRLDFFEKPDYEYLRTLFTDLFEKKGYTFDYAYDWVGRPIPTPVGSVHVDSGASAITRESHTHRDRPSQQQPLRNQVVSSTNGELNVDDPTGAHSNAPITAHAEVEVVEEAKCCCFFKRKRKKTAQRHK

[4] = biological target: Serine/threonine-protein kinase Chk1 (Homo sapiens) (UniProt O14757); test: Inhibition of human recombinant CHK1 at 2 uM by Eurofins kinase assay relative to control
Chain of Serine/threonine-protein kinase Chk1 (Homo sapiens) (O14757 whole entry): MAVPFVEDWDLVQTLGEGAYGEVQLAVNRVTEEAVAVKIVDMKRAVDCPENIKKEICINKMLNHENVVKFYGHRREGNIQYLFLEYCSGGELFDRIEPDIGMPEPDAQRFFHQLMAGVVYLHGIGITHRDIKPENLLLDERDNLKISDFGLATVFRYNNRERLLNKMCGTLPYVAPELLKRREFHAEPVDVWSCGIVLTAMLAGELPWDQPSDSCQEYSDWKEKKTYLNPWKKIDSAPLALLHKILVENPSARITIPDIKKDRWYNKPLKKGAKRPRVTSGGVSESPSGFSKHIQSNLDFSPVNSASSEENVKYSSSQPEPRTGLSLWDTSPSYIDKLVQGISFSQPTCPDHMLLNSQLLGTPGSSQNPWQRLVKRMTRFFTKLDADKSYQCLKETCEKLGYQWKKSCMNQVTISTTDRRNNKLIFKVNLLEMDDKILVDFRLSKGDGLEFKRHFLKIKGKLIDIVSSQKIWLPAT

[5] = biological target: Serine/threonine-protein kinase pim-1 (Homo sapiens) (UniProt P11309); test: Inhibition of human recombinant PIM1 at 2 uM by Eurofins kinase assay relative to control
Chain of Serine/threonine-protein kinase pim-1 (Homo sapiens) (P11309 whole entry, looked up): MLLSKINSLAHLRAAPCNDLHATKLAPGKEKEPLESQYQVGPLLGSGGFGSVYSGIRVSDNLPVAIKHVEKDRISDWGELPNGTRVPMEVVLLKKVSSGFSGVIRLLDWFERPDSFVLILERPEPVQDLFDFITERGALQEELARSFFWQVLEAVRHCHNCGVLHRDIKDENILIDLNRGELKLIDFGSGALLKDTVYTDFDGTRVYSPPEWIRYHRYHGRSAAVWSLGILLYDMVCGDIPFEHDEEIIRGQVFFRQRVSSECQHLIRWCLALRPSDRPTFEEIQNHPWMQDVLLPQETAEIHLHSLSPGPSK

[6] = biological target: Dual specificity tyrosine-phosphorylation-regulated kinase 1B (Homo sapiens) (UniProt Q9Y463); test: Inhibition of human recombinant DYRK1B at 2 uM by Eurofins kinase assay relative to control
Chain of Dual specificity tyrosine-phosphorylation-regulated kinase 1B (Homo sapiens) (Q9Y463 whole entry, looked up): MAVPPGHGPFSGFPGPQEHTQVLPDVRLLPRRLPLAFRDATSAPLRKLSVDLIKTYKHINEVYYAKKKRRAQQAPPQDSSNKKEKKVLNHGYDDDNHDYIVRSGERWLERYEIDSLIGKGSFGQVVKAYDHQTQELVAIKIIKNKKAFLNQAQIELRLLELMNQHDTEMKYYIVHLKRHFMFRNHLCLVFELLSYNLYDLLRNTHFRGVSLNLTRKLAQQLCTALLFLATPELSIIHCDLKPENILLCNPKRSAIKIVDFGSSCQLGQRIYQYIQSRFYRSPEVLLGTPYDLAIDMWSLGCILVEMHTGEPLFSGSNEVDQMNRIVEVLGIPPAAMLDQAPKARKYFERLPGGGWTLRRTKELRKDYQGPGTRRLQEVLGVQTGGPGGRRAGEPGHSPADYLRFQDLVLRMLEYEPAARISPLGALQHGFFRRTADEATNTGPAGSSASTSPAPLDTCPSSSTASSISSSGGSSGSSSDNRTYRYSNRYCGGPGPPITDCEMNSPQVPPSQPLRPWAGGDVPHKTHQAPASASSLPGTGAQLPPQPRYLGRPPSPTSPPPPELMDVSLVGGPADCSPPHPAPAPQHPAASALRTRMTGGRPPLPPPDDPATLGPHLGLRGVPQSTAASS

[7] = Antiproliferative activity against HEK293 cells assessed as inhibition of cell growth measured after 3 to 4 days by MTT assay; format: toxicity, cell-based; conditions: human, time 3-4 day
Method in brief: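 HEK293 cells grown in DMEM with 2 mM L-glutamine, 1% pen/strep and 10% FCS. Cells were seeded at 5000 per well, left overnight, then given medium with 1% FCS plus compound or DMSO (max. 0.2% final). They were grown 3–4 days at 37 °C in 5% CO₂ with no medium change, and growth was read by MTT.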

Homo sapiens [8] = organism: Homo sapiens; test: Inhibition of human recombinant GST tagged CDK1/cyclin B expressed in insect cells at 2 uM by Eurofins kinase assay relative to control
[9] = biological target: Eukaryotic translation initiation factor 2 subunit 2 (Homo sapiens) (UniProt P20042); test: Inhibition of eIF2beta phosphorylation in human 786-O cells at 8 uM measured after 48 hrs by immunoblot analysis relative to control
Chain of Eukaryotic translation initiation factor 2 subunit 2 (Homo sapiens) (P20042 whole entry): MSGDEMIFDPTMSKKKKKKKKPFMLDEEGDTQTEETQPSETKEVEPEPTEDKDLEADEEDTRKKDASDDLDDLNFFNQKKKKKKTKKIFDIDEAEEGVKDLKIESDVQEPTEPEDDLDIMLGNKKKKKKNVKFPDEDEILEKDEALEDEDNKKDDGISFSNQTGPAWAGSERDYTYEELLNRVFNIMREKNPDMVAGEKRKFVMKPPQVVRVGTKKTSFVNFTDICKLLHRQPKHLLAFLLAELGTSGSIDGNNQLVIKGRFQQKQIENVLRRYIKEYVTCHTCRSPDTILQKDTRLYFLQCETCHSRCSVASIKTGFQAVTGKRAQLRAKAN

[10] = biological target: Signal transducer and activator of transcription 3 (Homo sapiens) (UniProt P40763); test: Inhibition of STAT3 phosphorylation in human 786-O cells at 6 uM measured after 48 hrs by immunoblot analysis relative to control
Chain of Signal transducer and activator of transcription 3 (Homo sapiens) (P40763 whole entry): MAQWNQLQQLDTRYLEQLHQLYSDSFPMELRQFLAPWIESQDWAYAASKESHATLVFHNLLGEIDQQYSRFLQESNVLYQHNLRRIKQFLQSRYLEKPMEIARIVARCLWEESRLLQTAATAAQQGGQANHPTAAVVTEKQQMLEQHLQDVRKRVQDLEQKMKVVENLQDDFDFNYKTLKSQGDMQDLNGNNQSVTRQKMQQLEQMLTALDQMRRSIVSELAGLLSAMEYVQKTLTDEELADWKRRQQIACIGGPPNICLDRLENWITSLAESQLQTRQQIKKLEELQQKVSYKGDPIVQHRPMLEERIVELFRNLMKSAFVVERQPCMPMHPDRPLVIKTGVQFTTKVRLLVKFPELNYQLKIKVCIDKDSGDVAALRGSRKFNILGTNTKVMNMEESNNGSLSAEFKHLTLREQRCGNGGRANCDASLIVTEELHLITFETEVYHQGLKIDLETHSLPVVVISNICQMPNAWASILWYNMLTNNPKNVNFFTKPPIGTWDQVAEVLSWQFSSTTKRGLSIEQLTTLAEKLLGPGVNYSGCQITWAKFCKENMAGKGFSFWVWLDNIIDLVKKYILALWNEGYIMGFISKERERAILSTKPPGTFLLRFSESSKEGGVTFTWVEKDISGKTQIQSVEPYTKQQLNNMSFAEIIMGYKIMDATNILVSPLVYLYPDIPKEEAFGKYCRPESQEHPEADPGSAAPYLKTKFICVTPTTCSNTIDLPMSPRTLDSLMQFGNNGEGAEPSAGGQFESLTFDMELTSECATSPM

[11] = biological target: Homeodomain-interacting protein kinase 1 (Homo sapiens) (UniProt Q86Z02); test: Inhibition of human recombinant HIPK1 at 2 uM by Eurofins kinase assay relative to control
Chain of Homeodomain-interacting protein kinase 1 (Homo sapiens) (Q86Z02 whole entry, looked up): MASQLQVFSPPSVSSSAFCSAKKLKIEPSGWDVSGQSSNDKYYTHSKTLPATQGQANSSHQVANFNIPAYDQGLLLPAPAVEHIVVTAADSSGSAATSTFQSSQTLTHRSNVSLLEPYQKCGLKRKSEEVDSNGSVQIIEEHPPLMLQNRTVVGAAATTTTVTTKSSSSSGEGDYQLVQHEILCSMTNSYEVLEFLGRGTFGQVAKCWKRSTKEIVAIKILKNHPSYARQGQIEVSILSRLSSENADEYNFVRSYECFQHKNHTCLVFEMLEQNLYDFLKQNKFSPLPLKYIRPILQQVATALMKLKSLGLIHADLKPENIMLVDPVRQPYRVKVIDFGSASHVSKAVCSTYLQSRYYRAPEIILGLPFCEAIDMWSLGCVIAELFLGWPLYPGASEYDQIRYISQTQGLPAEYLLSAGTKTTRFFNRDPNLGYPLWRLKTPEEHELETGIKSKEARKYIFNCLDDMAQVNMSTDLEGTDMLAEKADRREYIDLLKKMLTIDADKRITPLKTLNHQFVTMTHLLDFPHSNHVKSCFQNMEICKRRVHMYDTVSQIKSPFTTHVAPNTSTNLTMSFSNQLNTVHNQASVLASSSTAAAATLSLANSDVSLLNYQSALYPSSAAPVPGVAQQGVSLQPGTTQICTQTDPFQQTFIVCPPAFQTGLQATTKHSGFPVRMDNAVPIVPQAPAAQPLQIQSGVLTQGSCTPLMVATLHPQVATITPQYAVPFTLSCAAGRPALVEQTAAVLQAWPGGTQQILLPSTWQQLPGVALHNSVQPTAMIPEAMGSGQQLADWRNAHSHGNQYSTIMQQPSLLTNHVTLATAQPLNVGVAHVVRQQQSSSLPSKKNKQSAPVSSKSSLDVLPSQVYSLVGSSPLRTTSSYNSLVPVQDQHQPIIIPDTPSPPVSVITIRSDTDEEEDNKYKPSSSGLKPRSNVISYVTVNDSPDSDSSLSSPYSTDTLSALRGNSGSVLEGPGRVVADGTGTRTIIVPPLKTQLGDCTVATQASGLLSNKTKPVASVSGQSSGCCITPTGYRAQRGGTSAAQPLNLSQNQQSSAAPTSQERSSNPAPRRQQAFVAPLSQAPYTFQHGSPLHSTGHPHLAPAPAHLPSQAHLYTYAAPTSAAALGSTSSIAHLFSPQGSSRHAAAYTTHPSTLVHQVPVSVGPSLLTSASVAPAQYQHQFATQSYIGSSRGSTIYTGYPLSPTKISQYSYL

[12] = biological target: Eukaryotic translation initiation factor 2 subunit 2 (Homo sapiens) (UniProt P20042); test: Inhibition of eIF2beta phosphorylation in human 786-O cells at 10 uM measured after 48 hrs by immunoblot analysis relative to control
[13] = system: Mast/stem cell growth factor receptor Kit (Homo sapiens), P10721 [D816H]; test: Inhibition of human recombinant GST/His tagged KIT D816H mutant expressed in insect cells at 2 uM by Eurofins kinase assay relative to control
[14] = Upregulation of PARP cleavage in human U-937 cells by measuring signal 2 at 15 uM measured after 48 hrs by immunoblot analysis; format: functional
Method in brief: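 U937 lymphoma cells grown in RPMI with 2 mM L-glutamine, 1 % pen/strep and 10 % FCS; exposed to compound or DMSO solvent control for 48 h. Total cellular proteins harvested and immunoblotted with an antibody against phosphorylated CK2-substrate motifs and for PARP. Read-out is the densitometric ratio of cleaved to uncleaved PARP signal. Representative of two independent experiments.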

[15] = Upregulation of PARP cleavage in human U-937 cells by measuring signal 1 at 10 uM measured after 48 hrs by immunoblot analysis; format: functional; method in brief: as §1
[16] = biological target: Homeodomain-interacting protein kinase 2 (Homo sapiens) (UniProt Q9H2X6); test: Inhibition of human recombinant HIPK2 at 2 uM by Eurofins kinase assay relative to control
[17] = biological target: Glycogen synthase kinase-3 beta (Homo sapiens) (UniProt P49841); test: Inhibition of human recombinant GSK3B at 2 uM by Eurofins kinase assay relative to control
Chain of Glycogen synthase kinase-3 beta (Homo sapiens) (P49841 whole entry, looked up): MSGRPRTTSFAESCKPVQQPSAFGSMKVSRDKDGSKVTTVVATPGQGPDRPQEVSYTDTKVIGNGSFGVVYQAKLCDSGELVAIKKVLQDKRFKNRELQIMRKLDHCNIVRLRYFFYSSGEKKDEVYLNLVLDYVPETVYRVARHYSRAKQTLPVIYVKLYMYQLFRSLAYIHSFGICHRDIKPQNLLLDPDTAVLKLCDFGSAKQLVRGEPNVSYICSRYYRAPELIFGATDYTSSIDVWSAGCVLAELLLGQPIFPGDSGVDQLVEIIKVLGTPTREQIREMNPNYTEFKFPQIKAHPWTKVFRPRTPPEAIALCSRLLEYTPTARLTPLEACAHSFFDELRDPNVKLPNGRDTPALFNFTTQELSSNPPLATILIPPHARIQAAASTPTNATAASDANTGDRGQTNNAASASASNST

[18] = Upregulation of PARP cleavage in human U-937 cells by measuring signal 2 at 10 uM measured after 48 hrs by immunoblot analysis; format: functional; method in brief: as §1
[19] = biological target: Vascular endothelial growth factor receptor 3 (Homo sapiens) (UniProt P35916); test: Inhibition of human recombinant FLT4 at 2 uM by Eurofins kinase assay relative to control
[20] = biological target: Signal transducer and activator of transcription 3 (Homo sapiens) (UniProt P40763); test: Inhibition of STAT3 phosphorylation in human 786-O cells at 8 uM measured after 48 hrs by immunoblot analysis relative to control
[21] = system: Receptor-type tyrosine-protein kinase FLT3 (Homo sapiens), P36888 [D835Y]; test: Inhibition of human recombinant his tagged FLT3 D835Y expressed in insect cells at 2 uM by Eurofins kinase assay relative to control
786-0 = test: Induction of cell death in human 786-0 cells assessed as cell viability measured after 11 hrs by CellCyteX live-cell microscopy analysis; format: functional, cell-based; conditions: dose 10-20 µM
Method in brief: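 786-O cells seeded at 3×10³ per well and grown 24 h. Compound was then added in culture medium containing 125 nM Cytotox Green, at 0.2% (v/v) final DMSO, and kept at 37 °C in 5% CO₂. Green fluorescence images of dead cells were taken every 3 h by live-cell microscopy and normalized to the DMSO control. Results are representative of three independent measurements.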

[22] = biological target: PAS domain-containing serine/threonine-protein kinase (Homo sapiens) (UniProt Q96RG2); test: Inhibition of human recombinant PASK at 2 uM by Eurofins kinase assay relative to control
[23] = biological target: Serine/threonine-protein kinase 17A (Homo sapiens) (UniProt Q9UEE5); test: Inhibition of human STK17A at 2 uM by Eurofins kinase assay relative to control
Chain of Serine/threonine-protein kinase 17A (Homo sapiens) (Q9UEE5 whole entry): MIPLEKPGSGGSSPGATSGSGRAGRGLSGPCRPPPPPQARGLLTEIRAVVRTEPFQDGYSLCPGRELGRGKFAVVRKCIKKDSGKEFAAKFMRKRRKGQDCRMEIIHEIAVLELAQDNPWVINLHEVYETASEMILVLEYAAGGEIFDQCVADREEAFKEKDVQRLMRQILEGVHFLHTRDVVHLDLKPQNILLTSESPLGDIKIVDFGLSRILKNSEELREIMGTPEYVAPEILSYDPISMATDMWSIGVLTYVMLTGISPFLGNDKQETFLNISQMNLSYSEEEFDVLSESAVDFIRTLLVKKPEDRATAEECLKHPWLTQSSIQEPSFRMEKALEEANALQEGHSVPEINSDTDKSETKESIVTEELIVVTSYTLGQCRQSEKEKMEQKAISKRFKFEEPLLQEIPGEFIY

[24] = biological target: Serine/threonine-protein kinase D1 (Homo sapiens) (UniProt Q15139); test: Inhibition of human recombinant PRKD1 at 2 uM by Eurofins kinase assay relative to control
Homo sapiens [25] = organism: Homo sapiens; test: Inhibition of human recombinant His-tagged PIK3CA/PIK3R1 at 2 uM by Eurofins kinase assay relative to control

## Clc1ccc(N2CCN(c3ncnc4sc5c(c34)CCNC5)CC2)cc1.O=C(O)C(F)(F)F
[1]
  Activity: 72%
[2]
  inhibition: 9%
[3]
  inhibition: 21%
[4]
  inhibition: 16%
[5]
  inhibition: 0%
[6]
  inhibition: 2%
[7]
  GI50: 30 µM
Homo sapiens [8]
  inhibition: 4%
[9]
  inhibition: 32%
[10]
  inhibition: 64%
[11]
  inhibition: 5%
[12]
  inhibition: 83%
[13]
  inhibition: 4%
[14]
  Activity: 72%
[15]
  Activity: 89%
[16]
  inhibition: 15%
[17]
  inhibition: 0%
[18]
  Activity: 38%
[19]
  inhibition: 5%
[20]
  inhibition: 80%
[21]
  inhibition: 11%
786-0
  Activity: Dose-dependent-effect
[22]
  inhibition: 0%
[23]
  inhibition: 0%
[24]
  inhibition: 10%
Homo sapiens [25]
  inhibition: 0%
